{"source": "ChEMBL document CHEMBL1759850", "about": "“Design, synthesis, and biological evaluation of novel γ-carboline ketones as anticancer agents” (Eur J Med Chem, 2011)", "key": {"HCT-116": {"test_system": "HCT-116", "test": "Cytotoxicity against human HCT116 cells after 48 hrs by MTT assay", "type": "functional, cell-based", "conditions": "HCT-116, 48 h", "procedure,_shortened": "(§1)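 Cells were exposed to drug for 48 h, then given MTT in RPMI-1640 for a further 4 h at 37 °C. Formazan was dissolved in DMSO and absorbance read at 570 nm after 5 min. Each assay was run in triplicate in three independent experiments. IC50 (50% inhibition of viability) was computed by dose-effect analysis.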"}, "A549 [1]": {"test_system": "A549", "test": "Cytotoxicity against human A549 cells after 48 hrs by MTT assay", "type": "functional, cell-based", "conditions": "A549, 48 h", "procedure,_shortened": "as §1"}, "K562 [2]": {"test_system": "K562", "test": "Cytotoxicity against human multidrug-resistant K562 cells after 48 hrs by MTT assay", "type": "functional, cell-based", "conditions": "K562, 48 h", "procedure,_shortened": "as §1"}, "MCF7": {"test_system": "MCF7", "test": "Cytotoxicity against human MCF7 cells after 48 hrs by MTT assay", "type": "functional, cell-based", "conditions": "MCF7, 48 h", "procedure,_shortened": "as §1"}, "[3]": {"test": "Cytotoxicity against human SGC cells after 48 hrs by MTT assay", "type": "functional, cell-based", "procedure,_shortened": "as §1"}, "K562 [4]": {"test_system": "K562", "test": "Cytotoxicity against human K562 cells after 48 hrs by MTT assay", "type": "functional, cell-based", "conditions": "K562, 48 h", "procedure,_shortened": "as §1"}, "Tubulin [5]": {"target": "Tubulin", "test": "Inhibition of tubulin polymerization in human K562 cells by fluorometric analysis", "procedure,_shortened": "(§2)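 Tubulin polymerization was run at 37 °C in 80 mM PIPES (pH 6.9) with 20% glycerol, 1 mM GTP, 2.0 mM MgCl2 and 0.5 mM EGTA. It was followed kinetically on a fluorescence plate reader.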"}, "A549 [6]": {"test_system": "A549", "test": "Cell cycle arrest in human A549 cells assessed as accumulation at G2/M phase at 2 uM after 48 hrs by flow cytometric analysis", "type": "functional", "procedure,_shortened": "(§3)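 A549 cells in exponential growth were treated for 48 h, washed twice in PBS and fixed in 75% ethanol. They were then incubated for 0.5 h at 37 °C and stained with propidium iodide for 15 min. DNA content was read on a FACSCalibur flow cytometer.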"}, "A549 [7]": {"test_system": "A549", "test": "Cell cycle arrest in human A549 cells assessed as accumulation at S phase at 2 uM after 48 hrs by flow cytometric analysis", "type": "functional", "procedure,_shortened": "as §3"}, "Tubulin [8]": {"target": "Tubulin", "test": "Inhibition of tubulin polymerization in human MCF7 cells by fluorometric analysis", "procedure,_shortened": "as §2"}, "A549 [9]": {"test_system": "A549", "test": "Cell cycle arrest in human A549 cells assessed as accumulation at G0/G1 phase at 2 uM after 48 hrs by flow cytometric analysis", "type": "functional", "procedure,_shortened": "as §3"}}, "data": [{"molecule": "CCn1c2ccc(C(=O)c3ccc(Br)cc3)cc2c2c[n+](CC)ccc21", "values": [{"measurement": "IC50", "setting": "HCT-116", "result": "> 100", "unit": "µM"}, {"measurement": "IC50", "setting": "A549 [1]", "result": "> 100", "unit": "µM"}, {"measurement": "IC50", "setting": "K562 [2]", "result": "> 100", "unit": "µM"}, {"measurement": "IC50", "setting": "MCF7", "result": 56, "unit": "µM"}, {"measurement": "IC50", "setting": "[3]", "result": "> 100", "unit": "µM"}, {"measurement": "IC50", "setting": "K562 [4]", "result": "> 100", "unit": "µM"}]}, {"molecule": "Cn1c2ccncc2c2cc(C(=O)c3ccccc3)ccc21", "values": [{"measurement": "IC50", "setting": "K562 [4]", "result": 4.82, "unit": "µM"}]}, {"molecule": "CCn1c2ccncc2c2cc(C(=O)c3ccccc3)ccc21", "values": [{"measurement": "IC50", "setting": "HCT-116", "result": 8.63, "unit": "µM"}, {"measurement": "IC50", "setting": "A549 [1]", "result": 23.2, "unit": "µM"}, {"measurement": "IC50", "setting": "K562 [2]", "result": 9.09, "unit": "µM"}, {"measurement": "IC50", "setting": "MCF7", "result": 8.36, "unit": "µM"}, {"measurement": "IC50", "setting": "[3]", "result": 11.8, "unit": "µM"}, {"measurement": "IC50", "setting": "K562 [4]", "result": 4.96, "unit": "µM"}]}, {"molecule": "CC(C)n1c2ccncc2c2cc(C(=O)c3ccccc3)ccc21", "values": [{"measurement": "IC50", "setting": "K562 [4]", "result": 6.46, "unit": "µM"}]}, {"molecule": "CCn1c2ccncc2c2cc(C(=O)c3ccc(OC)cc3)ccc21", "values": [{"measurement": "IC50", "setting": "HCT-116", "result": 70.2, "unit": "µM"}, {"measurement": "IC50", "setting": "A549 [1]", "result": 20.5, "unit": "µM"}, {"measurement": "IC50", "setting": "K562 [2]", "result": 2.09, "unit": "µM"}, {"measurement": "IC50", "setting": "MCF7", "result": 3.85, "unit": "µM"}, {"measurement": "IC50", "setting": "[3]", "result": 17.8, "unit": "µM"}, {"measurement": "IC50", "setting": "K562 [4]", "result": 6.39, "unit": "µM"}]}, {"molecule": "CCn1c2ccncc2c2cc(C(=O)c3cccc(OC)c3)ccc21", "values": [{"measurement": "IC50", "setting": "HCT-116", "result": 34.3, "unit": "µM"}, {"measurement": "IC50", "setting": "A549 [1]", "result": 21.4, "unit": "µM"}, {"measurement": "IC50", "setting": "K562 [2]", "result": 1.57, "unit": "µM"}, {"measurement": "IC50", "setting": "MCF7", "result": 9.99, "unit": "µM"}, {"measurement": "IC50", "setting": "[3]", "result": 18.7, "unit": "µM"}, {"measurement": "IC50", "setting": "K562 [4]", "result": 6.42, "unit": "µM"}]}, {"molecule": "CCn1c2ccncc2c2cc(C(=O)c3ccc(S(C)(=O)=O)cc3)ccc21", "values": [{"measurement": "IC50", "setting": "Tubulin [5]", "result": 4.3, "unit": "µM"}, {"measurement": "Activity", "setting": "A549 [6]", "result": 63.12, "unit": "%"}, {"measurement": "IC50", "setting": "HCT-116", "result": 37.8, "unit": "µM"}, {"measurement": "IC50", "setting": "A549 [1]", "result": 24.2, "unit": "µM"}, {"measurement": "IC50", "setting": "K562 [2]", "result": 0.66, "unit": "µM"}, {"measurement": "Activity", "setting": "A549 [7]", "result": 26.59, "unit": "%"}, {"measurement": "IC50", "setting": "MCF7", "result": 3.28, "unit": "µM"}, {"measurement": "IC50", "setting": "[3]", "result": 24.9, "unit": "µM"}, {"measurement": "IC50", "setting": "Tubulin [8]", "result": 4.3, "unit": "µM"}, {"measurement": "IC50", "setting": "K562 [4]", "result": 5.26, "unit": "µM"}, {"measurement": "Activity", "setting": "A549 [9]", "result": 10.29, "unit": "%"}]}, {"molecule": "CCn1c2ccncc2c2cc(C(=O)c3ccc(Cl)cc3)ccc21", "values": [{"measurement": "IC50", "setting": "HCT-116", "result": 62.6, "unit": "µM"}, {"measurement": "IC50", "setting": "A549 [1]", "result": 27.2, "unit": "µM"}, {"measurement": "IC50", "setting": "K562 [2]", "result": 1.58, "unit": "µM"}, {"measurement": "IC50", "setting": "MCF7", "result": 30.6, "unit": "µM"}, {"measurement": "IC50", "setting": "[3]", "result": 62.5, "unit": "µM"}, {"measurement": "IC50", "setting": "K562 [4]", "result": 4.69, "unit": "µM"}]}, {"molecule": "CCn1c2ccncc2c2cc(C(=O)c3ccccc3Cl)ccc21", "values": [{"measurement": "IC50", "setting": "HCT-116", "result": 42.3, "unit": "µM"}, {"measurement": "IC50", "setting": "A549 [1]", "result": 41.4, "unit": "µM"}, {"measurement": "IC50", "setting": "K562 [2]", "result": 7.08, "unit": "µM"}, {"measurement": "IC50", "setting": "MCF7", "result": 21, "unit": "µM"}, {"measurement": "IC50", "setting": "[3]", "result": 38.6, "unit": "µM"}, {"measurement": "IC50", "setting": "K562 [4]", "result": 13.7, "unit": "µM"}]}, {"molecule": "CCn1c2ccncc2c2cc(C(=O)c3ccc(Br)cc3)ccc21", "values": [{"measurement": "IC50", "setting": "HCT-116", "result": 24.3, "unit": "µM"}, {"measurement": "IC50", "setting": "A549 [1]", "result": 35.1, "unit": "µM"}, {"measurement": "IC50", "setting": "K562 [2]", "result": 1.58, "unit": "µM"}, {"measurement": "IC50", "setting": "MCF7", "result": "> 100", "unit": "µM"}, {"measurement": "IC50", "setting": "[3]", "result": 34, "unit": "µM"}, {"measurement": "IC50", "setting": "K562 [4]", "result": 2.11, "unit": "µM"}]}, {"molecule": "CCn1c2ccncc2c2cc(C(=O)c3ccccc3F)ccc21", "values": [{"measurement": "IC50", "setting": "HCT-116", "result": 35.9, "unit": "µM"}, {"measurement": "IC50", "setting": "A549 [1]", "result": 46.8, "unit": "µM"}, {"measurement": "IC50", "setting": "K562 [2]", "result": 1.45, "unit": "µM"}, {"measurement": "IC50", "setting": "MCF7", "result": 4.74, "unit": "µM"}, {"measurement": "IC50", "setting": "[3]", "result": 35.6, "unit": "µM"}, {"measurement": "IC50", "setting": "K562 [4]", "result": 12.2, "unit": "µM"}]}, {"molecule": "CCn1c2ccncc2c2cc(C(=O)c3ccc([N+](=O)[O-])cc3)ccc21", "values": [{"measurement": "IC50", "setting": "HCT-116", "result": 59.2, "unit": "µM"}, {"measurement": "IC50", "setting": "A549 [1]", "result": 29.1, "unit": "µM"}, {"measurement": "IC50", "setting": "K562 [2]", "result": 3.68, "unit": "µM"}, {"measurement": "IC50", "setting": "MCF7", "result": 3.21, "unit": "µM"}, {"measurement": "IC50", "setting": "[3]", "result": "> 100", "unit": "µM"}, {"measurement": "IC50", "setting": "K562 [4]", "result": 16.8, "unit": "µM"}]}, {"molecule": "CCn1c2ccncc2c2cc(C(=O)c3ccc(N)cc3)ccc21", "values": [{"measurement": "IC50", "setting": "HCT-116", "result": 40.6, "unit": "µM"}, {"measurement": "IC50", "setting": "A549 [1]", "result": 49.3, "unit": "µM"}, {"measurement": "IC50", "setting": "K562 [2]", "result": 23.3, "unit": "µM"}, {"measurement": "IC50", "setting": "MCF7", "result": 5.04, "unit": "µM"}, {"measurement": "IC50", "setting": "[3]", "result": "> 100", "unit": "µM"}, {"measurement": "IC50", "setting": "K562 [4]", "result": 13.4, "unit": "µM"}]}, {"molecule": "CCn1c2ccc(C(=O)c3ccccc3)cc2c2c[n+](CC)ccc21", "values": [{"measurement": "IC50", "setting": "HCT-116", "result": "> 100", "unit": "µM"}, {"measurement": "IC50", "setting": "A549 [1]", "result": "> 100", "unit": "µM"}, {"measurement": "IC50", "setting": "K562 [2]", "result": "> 100", "unit": "µM"}, {"measurement": "IC50", "setting": "MCF7", "result": 12, "unit": "µM"}, {"measurement": "IC50", "setting": "[3]", "result": "> 100", "unit": "µM"}, {"measurement": "IC50", "setting": "K562 [4]", "result": "> 100", "unit": "µM"}]}]}
